Results as given in ChEMBL document CHEMBL1132564, “Antitumor benzothiazoles. 7. Synthesis of 2-(4-acylaminophenyl)benzothiazoles and investigations into the role of acetylation in the antitumor activities of the parent amines” (J Med Chem, 1999).

Assays:
[1] = system: MCF7; assay: In vitro antitumor activity against MCF-7 carcinoma cell line.; assay type: functional, cell-based; conditions: Homo sapiens
Outline: (§1)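 MTT assay, 7-day format: 250–300 cells/well, adhered 24 h drug-free, then compound 1 pM–100 μM (n = 8), final DMSO <0.25%; RPMI 1640/10% FCS, 37 °C, 5% CO2. MTT added after exposure, 4 h, formazan dissolved in DMSO–glycine (4:1), absorbance 550 nm.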

[2] = system: MDA-MB-468; assay: In vitro antitumor activity against MDA-468 carcinoma cell line.; assay type: functional, cell-based; conditions: Homo sapiens; outline: as §1
[3] = system: NCI; assay: In vitro antitumor activity against carcinoma cell lines by 2-day assay; assay type: functional, Homo sapiens
Outline: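 NCI panel sulforhodamine B assay: line-specific seeding, 24 h drug-free, then five 10-fold dilutions (top 10^-4 M) for 2 days; growth inhibition from protein-stain optical density change; mean log GI50 across panel.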

[4] = system: Homo sapiens; assay: In vitro concentration to reduce colony formation of human tumor xenografts to 30% of the control; assay type: functional
Outline: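 Clonogenic colony-formation assay using cells from 22 human tumor xenografts, tested at 0.1, 1.0 and 10 μg/mL; colony inhibition expressed as T/C, with T/C < 30% scored active; IC70 concentration reported.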

[5] = system: NCI; assay: In vitro antitumor activity against carcinoma cell lines by 6-day assay; assay type: functional, Homo sapiens
Outline: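 NCI 60-cell-line panel, sulforhodamine B protein stain. Seeding density set per line's growth; 24 h drug-free incubation, then test agent at five 10-fold dilutions up to 10^-4 M for 6 days of exposure. Growth inhibition derived from change in protein-stain optical density; log GI50 reported.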

Row | Structure (SMILES) | IC50 [1] [nM] | IC50 [2] [nM] | Mean log GI50 [3] [M] | Mean IC70 [4] [µg/mL] | Mean log GI50 [5] [M]
1 | O=C(CCl)Nc1ccc(-c2nc3ccccc3s2)cc1I | > 10 | > 10 | – | – | –
2 | CC(=O)Nc1ccc(-c2nc3ccccc3s2)cc1[N+](=O)[O-] | > 1000 | > 1000 | – | – | –
3 | O=C(Nc1ccc(-c2nc3ccccc3s2)cc1)C(F)(F)F | > 10 | > 100 | – | – | –
4 | Nc1ccc(-c2nc3ccccc3s2)cc1I | < 1 | < 1 | -4.75 | 6.1 | -5.12
5 | Nc1ccc(-c2nc3ccccc3s2)cc1Cl | < 1 | < 1 | -4.75 | – | -5.26
6 | CC(=O)Nc1ccc(-c2nc3ccccc3s2)cc1 | > 100 | > 100 | -4.4 | – | –
